Test results: ChEMBL document CHEMBL2311361, “Diminutive effect on T and B-cell proliferation of non-cytotoxic α-santonin derived 1,2,3-triazoles: a report” (Eur J Med Chem, 2013)

Test: Cytotoxicity against in Balb/c mouse B cells at 10^-6 M after 48 hrs by MTT assay
Format: cell-based
Conditions: 1 µM
Outline: (§1)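 Spleens taken aseptically from Balb/c mice (18–22 g). Single-cell suspension made in incomplete RPMI, RBCs lysed with Tris-ammonium chloride, cells washed, resuspended in complete RPMI and checked for viability by trypan blue. Cells seeded at 1 × 10⁶ cells/mL. Compounds in DMSO tested at 1×10⁻⁴, 1×10⁻⁵ and 1×10⁻⁶ M, 48 h, 37 °C, 5% CO₂.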
With `COc1ccc2cc(-n3nncc3COc3cc(C)c4c(c3C)[C@@H]3OC(=O)[C@@H](C)[C@@H]3CC4)ccc2c1` the Activity was “Non-toxic”. For `CC1=C2[C@H]3OC(=O)[C@@H](C)[C@@H]3CC[C@@]2(C)C=CC1=O` [SANTONIN], the Activity was “Non-toxic”. In the case of `Cc1cc(OCc2cnnn2-c2cccc(Br)c2COc2cccc(Br)c2)c(C)c2c1CC[C@H]1[C@H](C)C(=O)O[C@@H]21`, the Activity is reported as “Toxic”. In the case of `Cc1cc(OCc2cnnn2-c2cc(F)c(F)cc2Br)c(C)c2c1CC[C@H]1[C@H](C)C(=O)O[C@@H]21`, the Activity is reported as “Toxic”.

Test: Cytotoxicity against in Balb/c mouse B cells at 10^-5 M after 48 hrs by MTT assay
Format: cell-based
Conditions: 10 µM
Outline: as §1
For `COc1ccc2cc(-n3nncc3COc3cc(C)c4c(c3C)[C@@H]3OC(=O)[C@@H](C)[C@@H]3CC4)ccc2c1`, the Activity was “Non-toxic”. In the case of `CC1=C2[C@H]3OC(=O)[C@@H](C)[C@@H]3CC[C@@]2(C)C=CC1=O` [SANTONIN], the Activity is reported as “Non-toxic”. In the case of `Cc1cc(OCc2cnnn2-c2cccc(Br)c2COc2cccc(Br)c2)c(C)c2c1CC[C@H]1[C@H](C)C(=O)O[C@@H]21`, the Activity is reported as “Non-toxic”. In the case of `Cc1cc(OCc2cnnn2-c2cc(F)c(F)cc2Br)c(C)c2c1CC[C@H]1[C@H](C)C(=O)O[C@@H]21`, the Activity is reported as “Toxic”.

Test: Cytotoxicity against in Balb/c mouse T cells at 10^-6 M after 48 hrs by MTT assay
Format: cell-based
Conditions: t-cell, 1 µM
Outline: as §1
In the case of `COc1ccc2cc(-n3nncc3COc3cc(C)c4c(c3C)[C@@H]3OC(=O)[C@@H](C)[C@@H]3CC4)ccc2c1`, the Activity is reported as “Non-toxic”. For `CC1=C2[C@H]3OC(=O)[C@@H](C)[C@@H]3CC[C@@]2(C)C=CC1=O` [SANTONIN], the Activity was “Non-toxic”. For `Cc1cc(OCc2cnnn2-c2cccc(Br)c2COc2cccc(Br)c2)c(C)c2c1CC[C@H]1[C@H](C)C(=O)O[C@@H]21`, the Activity was “Toxic”. In the case of `Cc1cc(OCc2cnnn2-c2cc(F)c(F)cc2Br)c(C)c2c1CC[C@H]1[C@H](C)C(=O)O[C@@H]21`, the Activity is reported as “Toxic”.

Test: Cytotoxicity against in Balb/c mouse T cells at 10^-5 M after 48 hrs by MTT assay
Format: cell-based
Conditions: t-cell, 10 µM
Outline: as §1
With `COc1ccc2cc(-n3nncc3COc3cc(C)c4c(c3C)[C@@H]3OC(=O)[C@@H](C)[C@@H]3CC4)ccc2c1` the Activity was “Non-toxic”. For `CC1=C2[C@H]3OC(=O)[C@@H](C)[C@@H]3CC[C@@]2(C)C=CC1=O` [SANTONIN], the Activity was “Non-toxic”. For `Cc1cc(OCc2cnnn2-c2cccc(Br)c2COc2cccc(Br)c2)c(C)c2c1CC[C@H]1[C@H](C)C(=O)O[C@@H]21`, the Activity was “Non-toxic”. For `Cc1cc(OCc2cnnn2-c2cc(F)c(F)cc2Br)c(C)c2c1CC[C@H]1[C@H](C)C(=O)O[C@@H]21`, the Activity was “Toxic”.

Test: Cytotoxicity against in Balb/c mouse T cells at 10^-4 M after 48 hrs by MTT assay
Format: cell-based
Conditions: t-cell, 100 µM
Outline: as §1
For `COc1ccc2cc(-n3nncc3COc3cc(C)c4c(c3C)[C@@H]3OC(=O)[C@@H](C)[C@@H]3CC4)ccc2c1`, the Activity was “Non-toxic”. With `CC1=C2[C@H]3OC(=O)[C@@H](C)[C@@H]3CC[C@@]2(C)C=CC1=O` [SANTONIN] the Activity was “Non-toxic”. With `Cc1cc(OCc2cnnn2-c2cccc(Br)c2COc2cccc(Br)c2)c(C)c2c1CC[C@H]1[C@H](C)C(=O)O[C@@H]21` the Activity was “Non-toxic”. For `Cc1cc(OCc2cnnn2-c2cc(F)c(F)cc2Br)c(C)c2c1CC[C@H]1[C@H](C)C(=O)O[C@@H]21`, the Activity was “Toxic”.

Test: Cytotoxicity against in Balb/c mouse B cells at 10^-4 M after 48 hrs by MTT assay
Format: cell-based
Conditions: 100 µM
Outline: as §1
With `COc1ccc2cc(-n3nncc3COc3cc(C)c4c(c3C)[C@@H]3OC(=O)[C@@H](C)[C@@H]3CC4)ccc2c1` the Activity was “Non-toxic”. In the case of `CC1=C2[C@H]3OC(=O)[C@@H](C)[C@@H]3CC[C@@]2(C)C=CC1=O` [SANTONIN], the Activity is reported as “Non-toxic”. In the case of `Cc1cc(OCc2cnnn2-c2cccc(Br)c2COc2cccc(Br)c2)c(C)c2c1CC[C@H]1[C@H](C)C(=O)O[C@@H]21`, the Activity is reported as “Non-toxic”. With `Cc1cc(OCc2cnnn2-c2cc(F)c(F)cc2Br)c(C)c2c1CC[C@H]1[C@H](C)C(=O)O[C@@H]21` the Activity was “Toxic”.

Test: Immunostimulant activity in Balb/c mouse T cells assessed as inhibition of concanavalin A-induced cell proliferation at 10^-6 M after 48 hrs by MTT assay
Format: functional
Conditions: not given
Outline: as §1
`Cc1cc(OCc2cnnn2-c2cc(F)c(F)cc2Br)c(C)c2c1CC[C@H]1[C@H](C)C(=O)O[C@@H]21` gave an inhibition at 1 µM of 21.4%.

Test: Immunostimulant activity in Balb/c mouse T cells assessed as inhibition of concanavalin A-induced cell proliferation at 10^-5 M after 48 hrs by MTT assay
Format: functional
Conditions: not given
Outline: as §1
`CC1=C2[C@H]3OC(=O)[C@@H](C)[C@@H]3CC[C@@]2(C)C=CC1=O` [SANTONIN] showed an inhibition at 10 µM of 3.65%.

Test: Immunostimulant activity in Balb/c mouse T cells assessed as inhibition of concanavalin A-induced cell proliferation at 10^-4 M after 48 hrs by MTT assay
Format: functional
Conditions: Mus musculus, Balb/c, T-cell, 48 h
Outline: as §1
For `Cc1cc(OCc2cnnn2-c2cccc(Br)c2COc2cccc(Br)c2)c(C)c2c1CC[C@H]1[C@H](C)C(=O)O[C@@H]21`, the inhibition at 100 µM was 2.5%.

Test: Immunosuppressive activity in Balb/c mouse B cells assessed as inhibition of LPS-induced cell proliferation at 10^-6 M after 48 hrs by MTT assay
Format: functional
Conditions: not given
Outline: as §1
For `COc1ccc2cc(-n3nncc3COc3cc(C)c4c(c3C)[C@@H]3OC(=O)[C@@H](C)[C@@H]3CC4)ccc2c1`, the inhibition at 1 µM was 25.6%. `CC1=C2[C@H]3OC(=O)[C@@H](C)[C@@H]3CC[C@@]2(C)C=CC1=O` [SANTONIN] gave an inhibition at 1 µM of 23.1%. With `Cc1cc(OCc2cnnn2-c2cccc(Br)c2COc2cccc(Br)c2)c(C)c2c1CC[C@H]1[C@H](C)C(=O)O[C@@H]21` the inhibition at 1 µM was 24.2%. With `Cc1cc(OCc2cnnn2-c2cc(F)c(F)cc2Br)c(C)c2c1CC[C@H]1[C@H](C)C(=O)O[C@@H]21` the inhibition at 1 µM was 20%.

Test: Immunosuppressive activity in Balb/c mouse B cells assessed as inhibition of LPS-induced cell proliferation at 10^-5 M after 48 hrs by MTT assay
Format: functional
Conditions: not given
Outline: as §1
With `COc1ccc2cc(-n3nncc3COc3cc(C)c4c(c3C)[C@@H]3OC(=O)[C@@H](C)[C@@H]3CC4)ccc2c1` the inhibition at 10 µM was 94%. With `CC1=C2[C@H]3OC(=O)[C@@H](C)[C@@H]3CC[C@@]2(C)C=CC1=O` [SANTONIN] the inhibition at 10 µM was 25.6%. Molecule `Cc1cc(OCc2cnnn2-c2cccc(Br)c2COc2cccc(Br)c2)c(C)c2c1CC[C@H]1[C@H](C)C(=O)O[C@@H]21` has an inhibition at 10 µM of 16.7%. Work on `Cc1cc(OCc2cnnn2-c2cc(F)c(F)cc2Br)c(C)c2c1CC[C@H]1[C@H](C)C(=O)O[C@@H]21` yielded an inhibition at 10 µM of 21.4%.

Test: Immunosuppressive activity in Balb/c mouse B cells assessed as inhibition of LPS-induced cell proliferation at 10^-4 M after 48 hrs by MTT assay
Format: functional
Conditions: not given
Outline: as §1
In the case of `COc1ccc2cc(-n3nncc3COc3cc(C)c4c(c3C)[C@@H]3OC(=O)[C@@H](C)[C@@H]3CC4)ccc2c1`, the inhibition at 100 µM is reported as 28.2%. Work on `CC1=C2[C@H]3OC(=O)[C@@H](C)[C@@H]3CC[C@@]2(C)C=CC1=O` [SANTONIN] yielded an inhibition at 100 µM of -36.8%. For `Cc1cc(OCc2cnnn2-c2cccc(Br)c2COc2cccc(Br)c2)c(C)c2c1CC[C@H]1[C@H](C)C(=O)O[C@@H]21`, the inhibition at 100 µM was 17.5%. Molecule `Cc1cc(OCc2cnnn2-c2cc(F)c(F)cc2Br)c(C)c2c1CC[C@H]1[C@H](C)C(=O)O[C@@H]21` has an inhibition at 100 µM of 7.14%.

Test: Immunosuppressive activity in Balb/c mouse T cells assessed as inhibition of concanavalin A-induced cell proliferation at 10^-6 M after 48 hrs by MTT assay
Format: functional
Conditions: Mus musculus, Balb/c, T-cell, 48 h
Outline: as §1
`COc1ccc2cc(-n3nncc3COc3cc(C)c4c(c3C)[C@@H]3OC(=O)[C@@H](C)[C@@H]3CC4)ccc2c1` showed an inhibition at 1 µM of 93.9%. In the case of `CC1=C2[C@H]3OC(=O)[C@@H](C)[C@@H]3CC[C@@]2(C)C=CC1=O` [SANTONIN], the inhibition at 1 µM is reported as -40.2%. Work on `Cc1cc(OCc2cnnn2-c2cccc(Br)c2COc2cccc(Br)c2)c(C)c2c1CC[C@H]1[C@H](C)C(=O)O[C@@H]21` yielded an inhibition at 1 µM of 14.2%.

Test: Immunosuppressive activity in Balb/c mouse T cells assessed as inhibition of concanavalin A-induced cell proliferation at 10^-5 M after 48 hrs by MTT assay
Format: functional
Conditions: not given
Outline: as §1
For `COc1ccc2cc(-n3nncc3COc3cc(C)c4c(c3C)[C@@H]3OC(=O)[C@@H](C)[C@@H]3CC4)ccc2c1`, the inhibition at 10 µM was 95.1%. For `Cc1cc(OCc2cnnn2-c2cc(F)c(F)cc2Br)c(C)c2c1CC[C@H]1[C@H](C)C(=O)O[C@@H]21`, the inhibition at 10 µM was 20%.

Test: Immunosuppressive activity in Balb/c mouse T cells assessed as inhibition of concanavalin A-induced cell proliferation at 10^-4 M after 48 hrs by MTT assay
Format: functional
Conditions: not given
Outline: as §1
With `COc1ccc2cc(-n3nncc3COc3cc(C)c4c(c3C)[C@@H]3OC(=O)[C@@H](C)[C@@H]3CC4)ccc2c1` the inhibition at 100 µM was 93.9%. In the case of `CC1=C2[C@H]3OC(=O)[C@@H](C)[C@@H]3CC[C@@]2(C)C=CC1=O` [SANTONIN], the inhibition at 100 µM is reported as -6.09%. `Cc1cc(OCc2cnnn2-c2cc(F)c(F)cc2Br)c(C)c2c1CC[C@H]1[C@H](C)C(=O)O[C@@H]21` gave an inhibition at 100 µM of 15.7%.
